In ChEMBL document CHEMBL4689842, “EUbOPEN Chemogenomics Library wave 1” (2021):

Columns and labels:
Assay type in all cases: toxicity, cell-based
Fibroblast [1] = assay: Multiplex assay against human fibroblast
Summary of the method: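 Live cells were stained at seeding with Hoechst33342, BioTracker Green Microtubule Cytoskeleton Dye, MitoTracker Red and Annexin V Alexa Fluor 680, then imaged on a CQ1 microscope at 37°C and 5% CO2 after compound addition. CellPathfinder machine-learning gating split cells into Hoechst high-intensity objects or normal cells. Normal cells were split into healthy, pyknosed or fragmented nuclei, and pyknosed cells into mitotic or apoptotic. Tubulin, mitochondrial-mass and membrane-permeability phenotypes are per cents of healthy-nucleus cells.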

U2OS = assay: Incucyte cell viability with U2OS; details: human, 10 µM, compound concentration 10 uM; also: filed as whole numbers so only -1 and 0 and 1 occur
HEK-293T = assay: Incucyte cell viability with HEK293T; details: human, 10 µM, compound concentration 10 uM; also: filed as whole numbers so only -1 and 0 and 1 occur
Fibroblast [2] = assay: Incucyte cell viability with human fibroblast; details: 10 µM, compound concentration 10 uM; also: filed as whole numbers so only -1 and 0 and 1 occur
[3] = 12 h, 1 µM, compound concentration 1 uM, replicate 1
[4] = 12 h, 1 µM, compound concentration 1 uM, replicate 2
[5] = 12 h, 10 µM, compound concentration 10 uM, replicate 1
[6] = 12 h, 10 µM, compound concentration 10 uM, replicate 2
[7] = 24 h, 1 µM, compound concentration 1 uM, replicate 1
[8] = 24 h, 1 µM, compound concentration 1 uM, replicate 2
[9] = 24 h, 10 µM, compound concentration 10 uM, replicate 1
[10] = 24 h, 10 µM, compound concentration 10 uM, replicate 2
[11] = 48 h, 1 µM, compound concentration 1 uM, replicate 1
[12] = 48 h, 1 µM, compound concentration 1 uM, replicate 2
[13] = 48 h, 10 µM, compound concentration 10 uM, replicate 1
[14] = 48 h, 10 µM, compound concentration 10 uM, replicate 2
[15] = 6 h, replicate number 1, timepoint 6 hours
[16] = 12 h, replicate number 1, timepoint 12 hours
[17] = 18 h, replicate number 1, timepoint 18 hours
[18] = 24 h, replicate number 1, timepoint 24 hours

With COc1ccc(NS(=O)(=O)c2sc3ccc(Cl)cc3c2C)cc1N1CCNCC1.Cl the “Population Apoptotic (%)” value (Fibroblast [1]; [3]) was 50%, the “Population Fragmented Nuclei (%)” value (Fibroblast [1]; [3]) was 25% and the “Population Healthy Nuclei (%)” value (Fibroblast [1]; [3]) was 38%. For the same molecule, the “Population Hoechst High Intensity Objects (%)” value (Fibroblast [1]; [3]) was 10%, the “Population Membrane Permeable-Phenotype (%)” value (Fibroblast [1]; [3]) was 30% and the “Population Mitochondria Different-Phenotype (%)” value (Fibroblast [1]; [3]) was 4%. The “Population Mitotic Cells (%)” value (Fibroblast [1]; [3]) was 50%, the “Population Normal (%)” value (Fibroblast [1]; [3]) was 89% and the “Population Pyknosed Nuclei (%)” value (Fibroblast [1]; [3]) was 35%. The “Population Tubulin-Different-Phenotype (%)” value (Fibroblast [1]; [3]) was 30%, the “Total Cell Count” value (Fibroblast [1]; [3]) was 125 and the “Population Apoptotic (%)” value (Fibroblast [1]; [4]) was 28%. For the same molecule, the “Population Fragmented Nuclei (%)” value (Fibroblast [1]; [4]) was 13%, the “Population Healthy Nuclei (%)” value (Fibroblast [1]; [4]) was 69% and the “Population Hoechst High Intensity Objects (%)” value (Fibroblast [1]; [4]) was 12%. For the same molecule, the “Population Membrane Permeable-Phenotype (%)” value (Fibroblast [1]; [4]) was 0%, the “Population Mitochondria Different-Phenotype (%)” value (Fibroblast [1]; [4]) was 26% and the “Population Mitotic Cells (%)” value (Fibroblast [1]; [4]) was 71%. The “Population Normal (%)” value (Fibroblast [1]; [4]) was 87%, the “Population Pyknosed Nuclei (%)” value (Fibroblast [1]; [4]) was 16% and the “Population Tubulin-Different-Phenotype (%)” value (Fibroblast [1]; [4]) was 10%. For the same molecule, the “Total Cell Count” value (Fibroblast [1]; [4]) was 69, the “Population Apoptotic (%)” value (Fibroblast [1]; [5]) was 75% and the “Population Fragmented Nuclei (%)” value (Fibroblast [1]; [5]) was 33%. For the same molecule, the “Population Healthy Nuclei (%)” value (Fibroblast [1]; [5]) was 47%, the “Population Hoechst High Intensity Objects (%)” value (Fibroblast [1]; [5]) was 22% and the “Population Membrane Permeable-Phenotype (%)” value (Fibroblast [1]; [5]) was 1%. The “Population Mitochondria Different-Phenotype (%)” value (Fibroblast [1]; [5]) was 40%, the “Population Mitotic Cells (%)” value (Fibroblast [1]; [5]) was 24% and the “Population Normal (%)” value (Fibroblast [1]; [5]) was 77%. The “Population Pyknosed Nuclei (%)” value (Fibroblast [1]; [5]) was 19%, the “Population Tubulin-Different-Phenotype (%)” value (Fibroblast [1]; [5]) was 88% and the “Total Cell Count” value (Fibroblast [1]; [5]) was 217. For the same molecule, the “Population Apoptotic (%)” value (Fibroblast [1]; [6]) was 61%, the “Population Fragmented Nuclei (%)” value (Fibroblast [1]; [6]) was 14% and the “Population Healthy Nuclei (%)” value (Fibroblast [1]; [6]) was 56%. For the same molecule, the “Population Hoechst High Intensity Objects (%)” value (Fibroblast [1]; [6]) was 4%, the “Population Membrane Permeable-Phenotype (%)” value (Fibroblast [1]; [6]) was 25% and the “Population Mitochondria Different-Phenotype (%)” value (Fibroblast [1]; [6]) was 100%. For the same molecule, the “Population Mitotic Cells (%)” value (Fibroblast [1]; [6]) was 38%, the “Population Normal (%)” value (Fibroblast [1]; [6]) was 95% and the “Population Pyknosed Nuclei (%)” value (Fibroblast [1]; [6]) was 29%. The “Population Tubulin-Different-Phenotype (%)” value (Fibroblast [1]; [6]) was 94%, the “Total Cell Count” value (Fibroblast [1]; [6]) was 49 and the “Population Apoptotic (%)” value (Fibroblast [1]; [7]) was 40%. The “Population Fragmented Nuclei (%)” value (Fibroblast [1]; [7]) was 26%, the “Population Healthy Nuclei (%)” value (Fibroblast [1]; [7]) was 52% and the “Population Hoechst High Intensity Objects (%)” value (Fibroblast [1]; [7]) was 11%. The “Population Membrane Permeable-Phenotype (%)” value (Fibroblast [1]; [7]) was 25%, the “Population Mitochondria Different-Phenotype (%)” value (Fibroblast [1]; [7]) was 3% and the “Population Mitotic Cells (%)” value (Fibroblast [1]; [7]) was 60%. The “Population Normal (%)” value (Fibroblast [1]; [7]) was 88%, the “Population Pyknosed Nuclei (%)” value (Fibroblast [1]; [7]) was 20% and the “Population Tubulin-Different-Phenotype (%)” value (Fibroblast [1]; [7]) was 42%. The “Total Cell Count” value (Fibroblast [1]; [7]) was 136, the “Population Apoptotic (%)” value (Fibroblast [1]; [8]) was 33% and the “Population Fragmented Nuclei (%)” value (Fibroblast [1]; [8]) was 10%. The “Population Healthy Nuclei (%)” value (Fibroblast [1]; [8]) was 77%, the “Population Hoechst High Intensity Objects (%)” value (Fibroblast [1]; [8]) was 3% and the “Population Membrane Permeable-Phenotype (%)” value (Fibroblast [1]; [8]) was 5%. For the same molecule, the “Population Mitochondria Different-Phenotype (%)” value (Fibroblast [1]; [8]) was 13%, the “Population Mitotic Cells (%)” value (Fibroblast [1]; [8]) was 66% and the “Population Normal (%)” value (Fibroblast [1]; [8]) was 96%. For the same molecule, the “Population Pyknosed Nuclei (%)” value (Fibroblast [1]; [8]) was 12%, the “Population Tubulin-Different-Phenotype (%)” value (Fibroblast [1]; [8]) was 5% and the “Total Cell Count” value (Fibroblast [1]; [8]) was 67. The “Population Apoptotic (%)” value (Fibroblast [1]; [9]) was 72%, the “Population Fragmented Nuclei (%)” value (Fibroblast [1]; [9]) was 23% and the “Population Healthy Nuclei (%)” value (Fibroblast [1]; [9]) was 51%. For the same molecule, the “Population Hoechst High Intensity Objects (%)” value (Fibroblast [1]; [9]) was 25%, the “Population Membrane Permeable-Phenotype (%)” value (Fibroblast [1]; [9]) was 9% and the “Population Mitochondria Different-Phenotype (%)” value (Fibroblast [1]; [9]) was 50%. The “Population Mitotic Cells (%)” value (Fibroblast [1]; [9]) was 27%, the “Population Normal (%)” value (Fibroblast [1]; [9]) was 74% and the “Population Pyknosed Nuclei (%)” value (Fibroblast [1]; [9]) was 25%. For the same molecule, the “Population Tubulin-Different-Phenotype (%)” value (Fibroblast [1]; [9]) was 80%, the “Total Cell Count” value (Fibroblast [1]; [9]) was 226 and the “Population Apoptotic (%)” value (Fibroblast [1]; [10]) was 68%. For the same molecule, the “Population Fragmented Nuclei (%)” value (Fibroblast [1]; [10]) was 16%, the “Population Healthy Nuclei (%)” value (Fibroblast [1]; [10]) was 47% and the “Population Hoechst High Intensity Objects (%)” value (Fibroblast [1]; [10]) was 2%. The “Population Membrane Permeable-Phenotype (%)” value (Fibroblast [1]; [10]) was 55%, the “Population Mitochondria Different-Phenotype (%)” value (Fibroblast [1]; [10]) was 97% and the “Population Mitotic Cells (%)” value (Fibroblast [1]; [10]) was 32%. The “Population Normal (%)” value (Fibroblast [1]; [10]) was 97%, the “Population Pyknosed Nuclei (%)” value (Fibroblast [1]; [10]) was 35% and the “Population Tubulin-Different-Phenotype (%)” value (Fibroblast [1]; [10]) was 91%. For the same molecule, the “Total Cell Count” value (Fibroblast [1]; [10]) was 51, the “Population Apoptotic (%)” value (Fibroblast [1]; [11]) was 66% and the “Population Fragmented Nuclei (%)” value (Fibroblast [1]; [11]) was 38%. The “Population Healthy Nuclei (%)” value (Fibroblast [1]; [11]) was 47%, the “Population Hoechst High Intensity Objects (%)” value (Fibroblast [1]; [11]) was 20% and the “Population Membrane Permeable-Phenotype (%)” value (Fibroblast [1]; [11]) was 17%. The “Population Mitochondria Different-Phenotype (%)” value (Fibroblast [1]; [11]) was 0%, the “Population Mitotic Cells (%)” value (Fibroblast [1]; [11]) was 33% and the “Population Normal (%)” value (Fibroblast [1]; [11]) was 79%. For the same molecule, the “Population Pyknosed Nuclei (%)” value (Fibroblast [1]; [11]) was 14%, the “Population Tubulin-Different-Phenotype (%)” value (Fibroblast [1]; [11]) was 21% and the “Total Cell Count” value (Fibroblast [1]; [11]) was 134. For the same molecule, the “Population Apoptotic (%)” value (Fibroblast [1]; [12]) was 100%, the “Population Fragmented Nuclei (%)” value (Fibroblast [1]; [12]) was 53% and the “Population Healthy Nuclei (%)” value (Fibroblast [1]; [12]) was 45%. For the same molecule, the “Population Hoechst High Intensity Objects (%)” value (Fibroblast [1]; [12]) was 25%, the “Population Membrane Permeable-Phenotype (%)” value (Fibroblast [1]; [12]) was 9% and the “Population Mitochondria Different-Phenotype (%)” value (Fibroblast [1]; [12]) was 1%. The “Population Mitotic Cells (%)” value (Fibroblast [1]; [12]) was 0%, the “Population Normal (%)” value (Fibroblast [1]; [12]) was 74% and the “Population Pyknosed Nuclei (%)” value (Fibroblast [1]; [12]) was 1%. The “Population Tubulin-Different-Phenotype (%)” value (Fibroblast [1]; [12]) was 49%, the “Total Cell Count” value (Fibroblast [1]; [12]) was 219 and the “Population Apoptotic (%)” value (Fibroblast [1]; [13]) was 86%. The “Population Fragmented Nuclei (%)” value (Fibroblast [1]; [13]) was 33%, the “Population Healthy Nuclei (%)” value (Fibroblast [1]; [13]) was 44% and the “Population Hoechst High Intensity Objects (%)” value (Fibroblast [1]; [13]) was 42%. For the same molecule, the “Population Membrane Permeable-Phenotype (%)” value (Fibroblast [1]; [13]) was 10%, the “Population Mitochondria Different-Phenotype (%)” value (Fibroblast [1]; [13]) was 46% and the “Population Mitotic Cells (%)” value (Fibroblast [1]; [13]) was 13%. For the same molecule, the “Population Normal (%)” value (Fibroblast [1]; [13]) was 57%, the “Population Pyknosed Nuclei (%)” value (Fibroblast [1]; [13]) was 21% and the “Population Tubulin-Different-Phenotype (%)” value (Fibroblast [1]; [13]) was 73%. The “Total Cell Count” value (Fibroblast [1]; [13]) was 191, the “Population Apoptotic (%)” value (Fibroblast [1]; [14]) was 93% and the “Population Fragmented Nuclei (%)” value (Fibroblast [1]; [14]) was 34%. For the same molecule, the “Population Healthy Nuclei (%)” value (Fibroblast [1]; [14]) was 26%, the “Population Hoechst High Intensity Objects (%)” value (Fibroblast [1]; [14]) was 24% and the “Population Membrane Permeable-Phenotype (%)” value (Fibroblast [1]; [14]) was 22%. For the same molecule, the “Population Mitochondria Different-Phenotype (%)” value (Fibroblast [1]; [14]) was 54%, the “Population Mitotic Cells (%)” value (Fibroblast [1]; [14]) was 6% and the “Population Normal (%)” value (Fibroblast [1]; [14]) was 75%. The “Population Pyknosed Nuclei (%)” value (Fibroblast [1]; [14]) was 39%, the “Population Tubulin-Different-Phenotype (%)” value (Fibroblast [1]; [14]) was 72% and the “Total Cell Count” value (Fibroblast [1]; [14]) was 111. For the same molecule, the “Growth Rate” value (U2OS; [15]) was 0, the “Growth Rate” value (U2OS; [16]) was 0 and the “Growth Rate” value (U2OS; [17]) was 0. The “Growth Rate” value (U2OS; [18]) was 0, the “Growth Rate” value (HEK-293T; 0 h, replicate number 2, timepoint 0 hours) was 1 and the “Growth Rate” value (HEK-293T; [15]) was 0. For the same molecule, the “Growth Rate” value (HEK-293T; [16]) was 0, the “Growth Rate” value (HEK-293T; [17]) was 0 and the “Growth Rate” value (HEK-293T; [18]) was 0. For the same molecule, the “Growth Rate” value (Fibroblast [2]; 0 h, replicate number 1, timepoint 0 hours) was 1, the “Growth Rate” value (Fibroblast [2]; [15]) was 1 and the “Growth Rate” value (Fibroblast [2]; 6 h, replicate number 2, timepoint 6 hours) was 0. The “Growth Rate” value (Fibroblast [2]; [16]) was 0, the “Growth Rate” value (Fibroblast [2]; [17]) was 0 and the “Growth Rate” value (Fibroblast [2]; [18]) was 0.
